Activity calls are given as the source filed them. The calls are words filed in the database; no cut-off is given here.
Tests used:
[1] = system: Mus musculus; experiment: Behavioral toxicity in albino Icem-CET (SPF Caw) mouse assessed as reduction in locomotor activity at 25 to 800 mg/kg, po by Irwin's test; type: organism-based; set-up: dose 25-800 mg/kg, route oral; conditions: in vivo
[2] = system: Mus musculus; experiment: Behavioral toxicity in albino Icem-CET (SPF Caw) mouse assessed as positional passivity at 25 to 800 mg/kg, po by Irwin's test; type: organism-based; set-up: dose 25-800 mg/kg, route oral; conditions: in vivo
[3] = system: Mus musculus; experiment: Toxicity in po dosed albino Icem-CET (SPF Caw) mouse assessed as clonic type convulsion by Irwin's test; type: organism-based; conditions: in vivo
How it was run: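 Irwin test in fasted (9 h) male Icem-CET (SPF Caw) mice, 17-22 g. Oral gavage of a 0.5% Methocel suspension at screening doses of 25-800 mg/kg. Clonic-type convulsions were scored as the minimum effective dose.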

[4] = system: Mus musculus; experiment: Toxicity in po dosed albino Icem-CET (SPF Caw) mouse assessed as impairment of pinna by Irwin's test; type: organism-based; conditions: in vivo
[5] = system: Mus musculus; experiment: Toxicity in po dosed albino Icem-CET (SPF Caw) mouse assessed as impairment of corneal reflexes by Irwin's test; type: organism-based, Cornea; conditions: in vivo
[6] = system: Mus musculus; experiment: Behavioral toxicity in po dosed albino Icem-CET (SPF Caw) mouse assessed as tremors by Irwin's test; type: organism-based; conditions: in vivo
[7] = Behavioral toxicity in po dosed albino Icem-CET (SPF Caw) mouse measured up to 7 days by Irwin's test; type: organism-based; conditions: in vivo
[8] = system: Mus musculus; experiment: Anticonvulsant activity in albino Icem-CET (SPF Caw) mouse assessed as inhibition of pentylenetetrazole-induced maximal extensor seizures at 100 mg/kg, po administered 30 mins prior challenge; type: functional, organism-based; set-up: dose 100 mg/kg
How it was run: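 Single-dose screen at 100 mg/kg by gavage in 0.5% Methocel in fasted male Icem-CET (SPF Caw) mice, 17-22 g. Dosing was 30 min before pentylenetetrazole 130 mg/kg ip, and prevention of maximal extensor seizures was scored.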

For `C/C(C(=O)NC1CC1)=C(\C)c1ccc(F)cc1`, the Activity [1] was “Non-toxic”, the Activity [2] was “Non-toxic” and the MED [3] was 800 mg/kg. The Activity [4] was “Toxic”, the Activity [5] was “Toxic” and the ED50 [6] was 600 mg/kg. The LD50 at 168 h [7] was 450 mg/kg and the Activity [8] was “inactive”.

Source: ChEMBL document CHEMBL3272207, “Structure-activity relationship in cinnamamides. 2. Synthesis and pharmacological evaluation of some (E)- and (Z)-N-alkyl-alpha, beta-dimethylcinnamamides substituted on the phenyl group” (J Med Chem, 1977)
